# Measured values reported in PubChem BioAssay.
# The source made the active and inactive calls.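 How the source made its calls, unless noted: active means viability loss from added drug above about 55%, and viability with drug at most 40%, in both replicates (limit read from the data, passing the limit was not always enough); inconclusive means both conditions met in only one replicate; inactive means neither replicate meets both conditions.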
# Legend:
# [1] = SK-BR-3 cell growth inhibitors, pilot screen, 24 h, human (AID 572;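 active means viability at or below 10% of carrier control in both of two separate runs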;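 further: compound exposure lasted between 18 and 24 h rather than exactly 24 h; 100% = carrier-treated control wells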); conditions: SK-BR-3 viability, CellTiter-Glo luminescence, at 10 µM, stronger effect = lower value
# [2] = HUVEC growth inhibition – cell-based, human, primary screen (AID 575;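 active means viability at or below 30% in both replicate assays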;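 further: 100% = median of untreated cell wells with 0.1% DMSO on each plate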); conditions: HUVEC proliferation, CellTiter-Glo luminescence, 72 h; at 10 µM; stronger effect = lower value
# Outline: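 Test system: primary human umbilical vein endothelial cells; medium: endothelial basal medium with 2% FBS plus growth supplements; dosing: 10 µM compound only; times: 72 h treatment at 37 °C; signal: CTG luminescence; read-out: % viability relative to median vehicle-well signal on each plate; control set: vehicle and MePR control wells; plate: 384-well, collagen-coated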
# [3] = growth inhibitors of H69AR lung tumor, primary screen, human, duplicate replicates (AID 580;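 active means viability at or under a set limit in both replicates, limit being median viability minus 3 SD, cut at about 48% in these data, passing the limit was not always enough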;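 further: 100% = mean luminescence of untreated wells and 0% = no signal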); conditions: H69AR lung tumor cells viability, ATP luminescence, 72 h; at 10 µM; stronger effect = lower value
# [4] = reversal of MRP1-mediated doxorubicin resistance, pilot screen, H69AR cells, doxorubicin co-treatment (AID 601); conditions: CellTiter-Glo, 72 h, at 10 µM; for differential viability (reversal): stronger effect = higher value
# [5] = 384-well plate pilot, post-Golgi transport modulator project, inhibition of yeast transport mutant growth (AID 636; in the data active means inhibition above about 31%); conditions: absorbance 615 nm, about 18 h, stronger effect = higher value
# [6] = growth suppression of yeast trafficking mutant, preliminary HTS, modulators of trafficking downstream of Golgi apparatus project, 1536-format plate, OD 615 nm (AID 637; in the data active means inhibition above about 30%); conditions: yeast transport mutant growth, absorbance 615 nm, 18 h; stronger effect = higher value
# [7] = H69AR cells + 2 uM doxorubicin, measured here: viability with 2 uM doxorubicin, stronger effect = lower value
# [8] = H69AR cells, compound alone cytotoxicity
Structure (SMILES),viability [1],viability [2],viability [3],differential viability (reversal) ([4]; H69AR cells + 2 uM doxorubicin),"viability [4, 7] [%]","viability [4, 8] [%]",inhibition [5],inhibition [6]
COC(=O)Cn1cnc2sc(C)c(S(=O)(=O)N3CCC(C)CC3)c2c1=O,85% (inactive),98.4% (inactive),91.3% (inactive),-5.84% (inactive),97.1,91.3,-1.64% (inactive),-0.91% (inactive)
C=CCC1(O)C(=O)Nc2ccccc21 (stereo unspecified),93% (inactive),108% (inactive),98.2% (inactive),18.9% (inactive),79.4,98.2,-5.2% (inactive),1.82% (inactive)
CCn1c(SCC(=O)NC)nnc1C(C)C,97% (inactive),123% (inactive),94.8% (inactive),8.98% (inactive),85.8,94.8,-7.3% (inactive),-4.91% (inactive)
COc1ccc(S(=O)(=O)N2CCCC(C(=O)NCc3ccccn3)C2)cc1 (stereo unspecified),146% (inactive),96.8% (inactive),95.5% (inactive),3.92% (inactive),91.6,95.5,-1.43% (inactive),-0.66% (inactive)
CCN(C(C)=O)c1nnc(CSc2nc3ccccc3s2)s1,114% (inactive),72.5% (inactive),100% (inactive),13.3% (inactive),86.7,100,-0.52% (inactive),-2.95% (inactive)
Cc1ccc(NC2=NCC(=O)N2c2ccc3c(c2)OCCO3)c(C)c1,84% (inactive),95.7% (inactive),99.4% (inactive),0.67% (inactive),98.7,99.4,-6.16% (inactive),-2.9% (inactive)
CCN(CC)C(=O)c1ccc(O)c(OC)c1,100% (inactive),90.7% (inactive),101% (inactive),0.23% (inactive),101,101,-4.94% (inactive),-5% (inactive)
COc1ccccc1-n1c(=O)c2c3c(sc2n2c(SC(C)C)nnc12)CCC3,104% (inactive),113% (inactive),86.2% (inactive),44.6% (inactive),41.7,86.2,-0.14% (inactive),1.77% (inactive)
N#CC1=C(N)OC2=C(CCC/C2=C/c2ccoc2)C1c1ccoc1 (stereo unspecified),87% (inactive),99.1% (inactive),80.8% (inactive),2.94% (inactive),77.9,80.8,-5.95% (inactive),0.18% (inactive)
COc1ccc(/C(O)=C2\C(=O)C(=O)N(c3cc(C)on3)C2c2ccccc2OC)cc1 (stereo unspecified),105% (inactive),101% (inactive),78.5% (inactive),-6.79% (inactive),85.3,78.5,-8.27% (inactive),-5.09% (inactive)
CN(C)c1ccc(C=NCC2(O)CCOC(C)(C)C2)cc1 (stereo unspecified),91% (inactive),91.8% (inactive),89.2% (inactive),0.32% (inactive),88.9,89.2,-7.67% (inactive),3.27% (inactive)
COc1cccc(NC(=O)N2CCCC2C(=O)Nc2ccc3c(c2)OCO3)c1 (stereo unspecified),106% (inactive),114% (inactive),96.3% (inactive),16.1% (inactive),80.2,96.3,-5.33% (inactive),-4.55% (inactive)
c1ccc(-c2oc3ncnc(NCCN4CCOCC4)c3c2-c2ccccc2)cc1,90% (inactive),58.8% (inactive),73.3% (inactive),40.4% (inactive),32.9,73.3,-0.52% (inactive),-4.1% (inactive)
CC(C)N(Cc1nc(-c2ccccc2)no1)C(=O)CCCN1C(=O)c2ccccc2C1=O,104% (inactive),112% (inactive),97.9% (inactive),15.7% (inactive),82.2,97.9,-3.12% (inactive),0.98% (inactive)
CC(=O)N1CN(C2CCCC2)Cc2c1sc1c2CCCC1,95% (inactive),103% (inactive),101% (inactive),-16% (inactive),117,101,-8.22% (inactive),0.36% (inactive)
CC(COc1ccccc1)N(CCCl)Cc1ccccc1 (stereo unspecified),107% (inactive),78.2% (inactive),56.1% (inactive),9.34% (inactive),46.7,56.1,-0.65% (inactive),-3.33% (inactive)
CC(=O)OCC(=O)[C@@]1(O)CC[C@H]2[C@@H]3CCC4=CC(=O)CC[C@]4(C)[C@H]3[C@@H](O)C[C@@]21C,101% (inactive),74.1% (inactive),100% (inactive),2.38% (inactive),97.7,100,-4.29% (inactive),-1.17% (inactive)
O=C(NCc1ccccc1)c1cc(-c2ccco2)on1,111% (inactive),100% (inactive),94% (inactive),16.6% (inactive),77.3,94,-0.13% (inactive),4.59% (inactive)
O=C1OCCC1Sc1ncnc2sccc12 (stereo unspecified),78% (inactive),107% (inactive),104% (inactive),21.8% (inactive),82.3,104,-4.93% (inactive),-2.18% (inactive)
COCCn1nnnc1SCC(=O)N1CCCCC1,63% (inactive),102% (inactive),99.4% (inactive),1.98% (inactive),97.4,99.4,-5.34% (inactive),4.18% (inactive)
Nc1ccc(S(=O)(=O)c2ccc(N)cc2)cc1,95% (inactive),85.9% (inactive),106% (inactive),19.4% (inactive),87.1,106,-2.21% (inactive),5.17% (inactive)
CCN(CC)S(=O)(=O)c1ccc(F)c(C(=O)NCCC(C)C)c1,82% (inactive),95% (inactive),90.9% (inactive),6.46% (inactive),84.4,90.9,-0.54% (inactive),-2.73% (inactive)
O=C(c1ccco1)N1CCN(c2nc(C(F)(F)F)nc3c2nnn3Cc2ccccc2)CC1,133% (inactive),69.2% (inactive),73.3% (inactive),-2.53% (inactive),75.8,73.3,-9.45% (inactive),-0.16% (inactive)
S=C(c1ccc(N2CCOCC2)cc1)N1CCCCC1,103% (inactive),105% (inactive),93.5% (inactive),4.23% (inactive),89.2,93.5,-5.48% (inactive),-8.87% (inactive)

Structure (SMILES),viability [1],viability [2],viability [3],differential viability (reversal) ([4]; H69AR cells + 2 uM doxorubicin),"viability [4, 7] [%]","viability [4, 8] [%]",inhibition [5],inhibition [6]
CCC(C)(C)n1nnnc1C(c1cc2cc(C)ccc2[nH]c1=O)N1CCCC1 (stereo unspecified),94% (inactive),98.7% (inactive),98.6% (inactive),9.6% (inactive),89,98.6,-4.55% (inactive),4.26% (inactive)
COCCNC(=O)C(c1ccc(C)o1)N(C(=O)c1snc(C(N)=O)c1N)c1ccc(C)cc1 (stereo unspecified),100% (inactive),87.5% (inactive),92.1% (inactive),9.05% (inactive),83.1,92.1,-3.87% (inactive),3.64% (inactive)
N#Cc1c(N2CCOCC2)nc(N2CCCCC2)c2c1CCN(C1CCCCC1)C2,92% (inactive),101% (inactive),89.2% (inactive),17.5% (inactive),71.6,89.2,-1.22% (inactive),-1.82% (inactive)
CC1CNCCN1S(=O)(=O)c1cccc2cnccc12 (stereo unspecified),100% (inactive),84.4% (inactive),102% (inactive),5.87% (inactive),96.2,102,1.3% (inactive),-1.83% (inactive)
O=C(Nc1ccc(N2CCOCC2)c(Cl)c1)c1ccc(Br)o1,91% (inactive),65.5% (inactive),20% (active),-12.4% (inactive),32.4,20,-3.7% (inactive),5.81% (inactive)
CCOC(=O)Cc1nnc(Nc2cccc(O)c2)c2ccccc12,98% (inactive),95.4% (inactive),106% (inactive),20.6% (inactive),85.8,106,-3.65% (inactive),0% (inactive)
Cc1nc2sccn2c(=O)c1CCN1CCC(=C(c2ccc(F)cc2)c2ccc(F)cc2)CC1,111% (inactive),11.5% (active),85.7% (inactive),-2.19% (inactive),87.8,85.7,1.04% (inactive),6.17% (inactive)
CC(=O)NCCCCCCNC(C)=O,125% (inactive),100% (inactive),94.5% (inactive),5.61% (inactive),88.9,94.5,4.94% (inactive),-1.17% (inactive)
CCCCOc1ccc(C2C3CN(C(=O)OCC)CC=C3C(C#N)=C(N)C2(C#N)C#N)cc1OC (stereo unspecified),62% (inactive),51.2% (inactive),60.5% (inactive),5.07% (inactive),55.4,60.5,-5.27% (inactive),2.13% (inactive)
COc1ccc(C(=O)NC(=O)CSc2nnc(-c3ccco3)n2-c2ccccc2)cc1,90% (inactive),109% (inactive),105% (inactive),16.3% (inactive),88.7,105,-7.3% (inactive),-0.55% (inactive)
O=C(CN1C(=O)CC(c2ccco2)Sc2ccccc21)Nc1ccc2c(c1)OCCO2 (stereo unspecified),130% (inactive),99% (inactive),76.9% (inactive),1.83% (inactive),75.1,76.9,-2.76% (inactive),-0.16% (inactive)
Cc1nc2ccc(S(=O)(=O)NCC(=O)N3CCc4ccccc4C3)cc2s1,87% (inactive),106% (inactive),93.5% (inactive),6.91% (inactive),86.6,93.5,2.47% (inactive),3.11% (inactive)
COc1cccc(S(=O)(=O)Nc2ccc(C(=O)N3CCN(C(=O)c4ccco4)CC3)cc2)c1,85% (inactive),104% (inactive),86.3% (inactive),14.7% (inactive),71.5,86.3,-2.19% (inactive),-0.97% (inactive)
Cc1oc(-c2ccc(Cl)cc2)cc1-c1nn2c(-c3ccoc3C)nnc2s1,86% (inactive),75.3% (inactive),83.7% (inactive),-12% (inactive),95.7,83.7,18.9% (inactive),3.06% (inactive)
O=C(O)C1C2C=CC(C3CC23)C1C(=O)NCCc1ccccc1 (stereo unspecified),101% (inactive),89.7% (inactive),98% (inactive),6.28% (inactive),91.7,98,-5.81% (inactive),-3.93% (inactive)
Cc1nc(NC(=O)c2ccccc2)sc1-c1csc(NCc2ccco2)n1,82% (inactive),89% (inactive),20.2% (active),-42.5% (inactive),62.7,20.2,34.6% (active),9.27% (inactive)
O=c1c2ccccc2[nH]c(=S)n1CCN1CCC(=C(c2ccc(F)cc2)c2ccc(F)cc2)CC1,113% (inactive),18.2% (active),78.8% (inactive),-4.72% (inactive),83.6,78.8,83% (active),71% (active)
C[C@H](CCC(=O)O)[C@H]1CC[C@H]2[C@@H]3C(=O)C[C@@H]4CC(=O)CC[C@]4(C)[C@H]3CC(=O)[C@]12C,128% (inactive),88.9% (inactive),96% (inactive),-6.55% (inactive),102,96,0.65% (inactive),-0.83% (inactive)
Cn1c(C(=O)OC(C(=O)NC2CCCC2)c2cccnc2)cc2sccc21 (stereo unspecified),74% (inactive),110% (inactive),89.1% (inactive),-3.48% (inactive),92.6,89.1,-4.38% (inactive),2.91% (inactive)
CCCOc1cccc(C(=O)Nc2cc(NC(=O)c3ccco3)ccc2OC)c1,88% (inactive),85.1% (inactive),85% (inactive),-6.07% (inactive),91.1,85,-3.78% (inactive),-2.55% (inactive)
Cc1ccc(Cn2ccc(NC(=O)c3cc(-c4cccs4)on3)n2)cc1,96% (inactive),48.7% (inactive),82.9% (inactive),0.115% (inactive),82.8,82.9,-2.6% (inactive),-2.46% (inactive)
Cc1cc(NC(=O)CSc2nc(C3CCCCC3)nc3ccccc23)no1,101% (inactive),99.8% (inactive),80% (inactive),16.2% (inactive),63.9,80,-0.8% (inactive),-2% (inactive)
C=CCc1ccccc1OCC(O)CN1CCN(Cc2ccc3c(c2)OCO3)CC1 (stereo unspecified),101% (inactive),73.8% (inactive),70.1% (inactive),-5.96% (inactive),76,70.1,59.1% (active),58.4% (active)
